Reference: ChEMBL document CHEMBL4477235, “Evolution of a Novel, Orally Bioavailable Series of PI3Kδ Inhibitors from an Inhaled Lead for the Treatment of Respiratory Disease” (J Med Chem, 2016)
≈ marks a conversion by molar mass, not a printed value.

Columns and labels:
[1] = organism: Homo sapiens; experiment: Selectivity ratio of IC50 for PI3Kalpha (unknown origin) to IC50 for PI3Kdelta (unknown origin)
Procedure, shortened: (§1)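 Ratio of each isoform's HTRF IC50 to the PI3Kδ HTRF IC50. Enzymes were preincubated 15 min with 4-fold compound dilutions in HEPES pH 7.0, MgCl2, DTT buffer. […] PIP2 was 5 µM for δ and 8 µM for α/β/γ. 60 min reaction, then EDTA quench with GRP-1 PH domain/APC/Eu detection. Four-parameter fit.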

[2] = organism: Homo sapiens; experiment: Selectivity ratio of IC50 for PI3Kbeta (unknown origin) to IC50 for PI3Kdelta (unknown origin); procedure, shortened: as §1
[3] = organism: Homo sapiens; experiment: Selectivity ratio of IC50 for PI3Kgamma (unknown origin) to IC50 for PI3Kdelta (unknown origin); procedure, shortened: as §1
[4] = molecular target: T1, Phosphatidylinositol 4,5-bisphosphate 3-kinase catalytic subunit delta isoform (Homo sapiens, UniProt O00329)
T1 sequence (O00329 whole entry): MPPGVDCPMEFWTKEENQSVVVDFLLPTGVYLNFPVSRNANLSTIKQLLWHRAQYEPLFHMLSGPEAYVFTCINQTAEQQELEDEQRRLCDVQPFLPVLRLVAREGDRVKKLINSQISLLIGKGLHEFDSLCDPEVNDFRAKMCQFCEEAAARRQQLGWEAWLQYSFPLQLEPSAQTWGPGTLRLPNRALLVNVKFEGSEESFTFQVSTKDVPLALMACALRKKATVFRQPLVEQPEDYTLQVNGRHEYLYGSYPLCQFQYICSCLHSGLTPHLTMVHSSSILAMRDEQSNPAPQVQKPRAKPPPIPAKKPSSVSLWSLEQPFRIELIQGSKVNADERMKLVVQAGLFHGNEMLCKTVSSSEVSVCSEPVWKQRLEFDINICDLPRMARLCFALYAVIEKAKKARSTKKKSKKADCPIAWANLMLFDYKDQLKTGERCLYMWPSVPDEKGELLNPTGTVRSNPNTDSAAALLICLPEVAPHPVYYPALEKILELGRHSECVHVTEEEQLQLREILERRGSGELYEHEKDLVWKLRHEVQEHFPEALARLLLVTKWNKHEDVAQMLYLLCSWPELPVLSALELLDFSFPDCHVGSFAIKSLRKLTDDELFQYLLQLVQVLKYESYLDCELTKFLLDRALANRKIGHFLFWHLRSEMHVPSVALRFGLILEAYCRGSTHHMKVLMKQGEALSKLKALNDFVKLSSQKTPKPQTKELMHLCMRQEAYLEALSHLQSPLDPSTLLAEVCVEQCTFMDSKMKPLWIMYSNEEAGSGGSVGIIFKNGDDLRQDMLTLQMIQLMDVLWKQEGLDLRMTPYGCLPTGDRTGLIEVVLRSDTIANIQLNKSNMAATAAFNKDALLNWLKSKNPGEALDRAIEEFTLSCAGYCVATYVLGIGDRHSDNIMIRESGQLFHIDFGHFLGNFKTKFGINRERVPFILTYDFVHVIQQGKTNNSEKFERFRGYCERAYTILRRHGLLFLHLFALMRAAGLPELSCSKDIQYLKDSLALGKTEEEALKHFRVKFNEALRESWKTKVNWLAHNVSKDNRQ

[5] = Clearance in rat liver microsomes at 0.5 uM measured up to 30 mins by LC-MS/MS analysis; format: ADME, Microsome; details: 0.5 h
Procedure, shortened: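 Rat liver microsomes (0.5 mg protein/mL) prewarmed 10 min at 37 °C, started with NADPH regeneration system. Final compound 0.5 μM. Sampled at 0, 3, 6, 12 and 30 min into acetonitrile with internal standard. Peak area ratios by LC–MS/MS fitted to log-linear decline. Clearance scaled by protein concentration, incubation volume and 52.5 mg microsomal protein/g liver.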

[6] = Clearance in mouse liver microsomes at 0.5 uM measured up to 30 mins by LC-MS/MS analysis; format: ADME, Microsome; details: 0.5 h
[7] = Clearance in human liver microsomes at 0.5 uM measured up to 30 mins by LC-MS/MS analysis; format: ADME, Microsome; details: 0.5 h
[8] = AUC(infinity) in Sprague-Dawley rat at 3 mg/kg, po measured up to 7 hrs by LC-MS/MS analysis; format: ADME, organism-based; set-up: dose 3 mg/kg, time infinity, route oral; details: in vivo
Procedure, shortened: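 Male Sprague Dawley rats (n = 2/route), oral dose in DMSO/PEG200/water (5:45:50 v/v/v) at 6 mL/kg. Serial tail-vein bleeds over 0–7 h. Parent compound quantified by LC–MS/MS. Parameters from noncompartmental analysis.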

[9] = Half life in Sprague-Dawley rat at 1 mg/kg, iv by LC-MS/MS analysis; format: ADME, organism-based; details: in vivo
Procedure, shortened: (§2)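 Male Sprague Dawley rats (n = 2/route), intravenous dose as a solution in DMSO/PEG200/water (5:45:50 v/v/v) at 2 mL/kg. Serial tail-vein blood sampling over 0–7 h. LC–MS/MS quantification of parent. Noncompartmental analysis.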

[10] = Oral bioavailability in Sprague-Dawley rat at 3 mg/kg measured up to 7 hrs by LC-MS/MS analysis; format: ADME, organism-based; details: in vivo; for F: 7 h
Procedure, shortened: (§3)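 Male Sprague Dawley rats, n = 2 per route, were dosed discretely at 3 mg/kg orally or 1 mg/kg intravenously. The dosing solution was DMSO/PEG200/water (5:45:50 v/v/v). Serial tail-vein blood samples were taken over 0–7 h, and parent compound was quantified by LC–MS/MS. Parameters were estimated by noncompartmental analysis.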

[11] = Volume of distribution at steady state in Sprague-Dawley rat at 3 mg/kg, po or 1 mg/kg, iv measured up to 7 hrs by LC-MS/MS analysis; format: ADME, organism-based; details: in vivo, read-out: Vdss; procedure, shortened: as §3
[12] = molecular target: Albumin (Homo sapiens, UniProt P02768); experiment: Binding affinity to human serum albumin by HPLC analysis; format: ADME; details: read-out: PB (converted)
[13] = Kinetic solubility in phosphate buffered saline at pH 7.4 after 1 hr by chemiluminescent nitrogen detection method; format: physicochemical; details: read-out: Kinetic_solubility
Procedure, shortened: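 The sample was then filtered, and the filtrate was quantified by calibrated flow-injection chemiluminescent nitrogen detection. Standard error was ±30 µM, and the upper limit was 500 µM from the 10 mM stock.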

[14] = molecular target: Phosphatidylinositol 4,5-bisphosphate 3-kinase catalytic subunit delta isoform (Homo sapiens) (UniProt O00329); experiment: Ratio of IC50 for PI3Kdelta in human PBMC to IC50 for PI3Kdelta (unknown origin)
[15] = molecular target: T1, Phosphatidylinositol 4,5-bisphosphate 3-kinase catalytic subunit delta isoform; remark: listed apart in the source
[16] = molecular target: Phosphatidylinositol 4,5-bisphosphate 3-kinase catalytic subunit alpha isoform (Homo sapiens, UniProt P42336); experiment: Inhibition of PI3Kalpha (unknown origin) using PIP2 as substrate preincubated for 15 mins followed by substrate addition measured after 60 mins in presence of biotin-labeled PIP3 by HTRF assay
Procedure, shortened: (§4)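 HTRF kinase assay in 50 mM HEPES pH 7.0, 150 mM NaCl, 10 mM MgCl₂, 1 mM DTT. Enzyme preincubated 15 min with 4-fold serially diluted compound. […] Quenched after 60 min with EDTA plus GRP-1 PH domain/streptavidin-APC/Eu-antiGST detection, then equilibrated 60 min in the dark. Data normalized to no-compound and no-enzyme controls. IC50 from four-parameter fit.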

[17] = molecular target: Phosphatidylinositol 4,5-bisphosphate 3-kinase catalytic subunit beta isoform (Homo sapiens, UniProt P42338); experiment: Inhibition of PI3Kbeta (unknown origin) using PIP2 as substrate preincubated for 15 mins followed by substrate addition measured after 60 mins in presence of biotin-labeled PIP3 by HTRF assay; procedure, shortened: as §4
[18] = molecular target: Phosphatidylinositol 4,5-bisphosphate 3-kinase catalytic subunit gamma isoform (Homo sapiens, UniProt P48736); experiment: Inhibition of PI3Kgamma (unknown origin) using PIP2 as substrate preincubated for 15 mins followed by substrate addition measured after 60 mins in presence of biotin-labeled PIP3 by HTRF assay; procedure, shortened: as §4
[19] = Lipophilicity, log D of compound at pH 7.4 by chromatographic method; format: physicochemical; details: buffer
[20] = AUC (0 to t) in Sprague-Dawley rat at 3 mg/kg, po measured up to 7 hrs by LC-MS/MS analysis; format: ADME, organism-based; set-up: dose 3 mg/kg, time < 7 hr, route oral; details: in vivo
Procedure, shortened: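 Male Sprague Dawley rats were given a single oral dose of 3 mg/kg in DMSO/PEG200/water (5:45:50 v/v/v) at 6 mL/kg, with n = 2 per route. Blood was sampled serially from the tail vein over 0–7 h. Parent compound was quantified by LC–MS/MS, and parameters were derived by noncompartmental analysis.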

[21] = Clearance in Sprague-Dawley rat at 1 mg/kg, iv measured up to 7 hrs by LC-MS/MS analysis; format: ADME, organism-based; details: in vivo; procedure, shortened: as §2
[22] = Cmax in Sprague-Dawley rat at 3 mg/kg, po measured up to 7 hrs by LC-MS/MS analysis; format: ADME, organism-based; set-up: dose 3 mg/kg, route oral; details: in vivo

Chain of Albumin (P02768 whole entry): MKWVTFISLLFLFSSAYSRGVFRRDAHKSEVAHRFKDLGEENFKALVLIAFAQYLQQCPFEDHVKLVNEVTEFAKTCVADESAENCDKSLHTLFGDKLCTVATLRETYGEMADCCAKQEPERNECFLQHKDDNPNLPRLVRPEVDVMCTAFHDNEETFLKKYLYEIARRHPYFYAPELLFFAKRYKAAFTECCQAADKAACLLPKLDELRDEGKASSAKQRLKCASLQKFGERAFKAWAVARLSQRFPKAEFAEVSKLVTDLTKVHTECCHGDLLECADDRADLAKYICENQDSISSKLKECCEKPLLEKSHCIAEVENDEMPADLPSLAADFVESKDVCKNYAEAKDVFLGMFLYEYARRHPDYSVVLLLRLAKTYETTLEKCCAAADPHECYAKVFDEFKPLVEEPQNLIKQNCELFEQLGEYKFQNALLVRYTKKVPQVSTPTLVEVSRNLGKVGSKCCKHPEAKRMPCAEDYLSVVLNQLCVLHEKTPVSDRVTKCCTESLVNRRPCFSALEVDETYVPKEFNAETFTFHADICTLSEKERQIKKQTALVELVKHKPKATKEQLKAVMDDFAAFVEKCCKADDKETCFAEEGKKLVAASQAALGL
Chain of Phosphatidylinositol 4,5-bisphosphate 3-kinase catalytic subunit alpha isoform (P42336 whole entry, the tested form may be a part, canonical isoform): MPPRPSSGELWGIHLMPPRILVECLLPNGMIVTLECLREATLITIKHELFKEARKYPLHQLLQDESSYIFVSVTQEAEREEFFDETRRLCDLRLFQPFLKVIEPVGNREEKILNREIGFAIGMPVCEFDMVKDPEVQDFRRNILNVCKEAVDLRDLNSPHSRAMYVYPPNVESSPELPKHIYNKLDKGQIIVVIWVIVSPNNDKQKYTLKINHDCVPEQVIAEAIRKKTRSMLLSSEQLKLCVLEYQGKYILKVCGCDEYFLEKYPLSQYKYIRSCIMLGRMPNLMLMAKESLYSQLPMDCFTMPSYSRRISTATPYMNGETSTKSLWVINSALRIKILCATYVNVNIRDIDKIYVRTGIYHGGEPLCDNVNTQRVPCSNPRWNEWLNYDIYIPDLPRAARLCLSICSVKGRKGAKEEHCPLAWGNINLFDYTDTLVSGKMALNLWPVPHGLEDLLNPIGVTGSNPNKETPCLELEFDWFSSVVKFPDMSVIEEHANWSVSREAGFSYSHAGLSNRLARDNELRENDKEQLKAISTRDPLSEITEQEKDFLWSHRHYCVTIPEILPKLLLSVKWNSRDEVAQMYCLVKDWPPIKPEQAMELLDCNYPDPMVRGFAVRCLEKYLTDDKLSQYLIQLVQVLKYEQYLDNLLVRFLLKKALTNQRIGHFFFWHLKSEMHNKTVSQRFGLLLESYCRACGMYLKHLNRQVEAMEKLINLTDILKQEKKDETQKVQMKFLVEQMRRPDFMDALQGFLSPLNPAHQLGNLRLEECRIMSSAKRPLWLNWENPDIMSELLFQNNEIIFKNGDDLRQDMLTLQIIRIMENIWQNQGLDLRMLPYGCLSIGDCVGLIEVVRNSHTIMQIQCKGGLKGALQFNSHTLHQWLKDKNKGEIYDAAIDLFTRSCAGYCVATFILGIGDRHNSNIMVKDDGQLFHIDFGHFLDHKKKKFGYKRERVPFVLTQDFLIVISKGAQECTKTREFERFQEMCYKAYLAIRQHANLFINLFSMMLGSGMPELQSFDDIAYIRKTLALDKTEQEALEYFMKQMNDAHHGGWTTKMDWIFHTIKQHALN
Chain of Phosphatidylinositol 4,5-bisphosphate 3-kinase catalytic subunit beta isoform (P42338 whole entry, canonical isoform): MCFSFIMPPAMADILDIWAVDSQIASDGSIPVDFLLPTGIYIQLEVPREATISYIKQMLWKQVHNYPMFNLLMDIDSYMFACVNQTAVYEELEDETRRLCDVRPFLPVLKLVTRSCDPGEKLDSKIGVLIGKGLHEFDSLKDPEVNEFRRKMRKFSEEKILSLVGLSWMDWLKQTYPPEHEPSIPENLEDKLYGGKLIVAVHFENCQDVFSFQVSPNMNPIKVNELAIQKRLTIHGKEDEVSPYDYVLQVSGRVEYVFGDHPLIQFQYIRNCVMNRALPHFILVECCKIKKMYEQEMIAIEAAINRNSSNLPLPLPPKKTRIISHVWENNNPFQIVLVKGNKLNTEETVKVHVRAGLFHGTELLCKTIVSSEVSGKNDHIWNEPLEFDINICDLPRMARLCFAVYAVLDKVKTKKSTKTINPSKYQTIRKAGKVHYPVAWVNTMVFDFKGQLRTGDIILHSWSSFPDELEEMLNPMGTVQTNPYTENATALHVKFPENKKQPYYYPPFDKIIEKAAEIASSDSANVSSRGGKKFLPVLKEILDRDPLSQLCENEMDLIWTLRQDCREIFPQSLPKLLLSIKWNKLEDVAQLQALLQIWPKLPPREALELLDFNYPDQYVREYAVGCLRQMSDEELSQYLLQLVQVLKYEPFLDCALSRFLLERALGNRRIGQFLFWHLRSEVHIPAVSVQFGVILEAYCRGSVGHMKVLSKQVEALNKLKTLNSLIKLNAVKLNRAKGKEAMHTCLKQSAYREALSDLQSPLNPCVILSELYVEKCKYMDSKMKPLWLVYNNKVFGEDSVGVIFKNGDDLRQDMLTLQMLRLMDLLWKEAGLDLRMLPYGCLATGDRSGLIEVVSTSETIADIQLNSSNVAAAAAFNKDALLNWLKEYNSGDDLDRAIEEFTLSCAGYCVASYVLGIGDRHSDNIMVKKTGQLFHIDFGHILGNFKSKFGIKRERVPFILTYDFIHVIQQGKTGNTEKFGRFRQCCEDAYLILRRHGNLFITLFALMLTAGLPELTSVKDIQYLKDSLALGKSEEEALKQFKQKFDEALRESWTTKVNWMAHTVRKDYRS
Chain of Phosphatidylinositol 4,5-bisphosphate 3-kinase catalytic subunit gamma isoform (P48736 whole entry, canonical isoform): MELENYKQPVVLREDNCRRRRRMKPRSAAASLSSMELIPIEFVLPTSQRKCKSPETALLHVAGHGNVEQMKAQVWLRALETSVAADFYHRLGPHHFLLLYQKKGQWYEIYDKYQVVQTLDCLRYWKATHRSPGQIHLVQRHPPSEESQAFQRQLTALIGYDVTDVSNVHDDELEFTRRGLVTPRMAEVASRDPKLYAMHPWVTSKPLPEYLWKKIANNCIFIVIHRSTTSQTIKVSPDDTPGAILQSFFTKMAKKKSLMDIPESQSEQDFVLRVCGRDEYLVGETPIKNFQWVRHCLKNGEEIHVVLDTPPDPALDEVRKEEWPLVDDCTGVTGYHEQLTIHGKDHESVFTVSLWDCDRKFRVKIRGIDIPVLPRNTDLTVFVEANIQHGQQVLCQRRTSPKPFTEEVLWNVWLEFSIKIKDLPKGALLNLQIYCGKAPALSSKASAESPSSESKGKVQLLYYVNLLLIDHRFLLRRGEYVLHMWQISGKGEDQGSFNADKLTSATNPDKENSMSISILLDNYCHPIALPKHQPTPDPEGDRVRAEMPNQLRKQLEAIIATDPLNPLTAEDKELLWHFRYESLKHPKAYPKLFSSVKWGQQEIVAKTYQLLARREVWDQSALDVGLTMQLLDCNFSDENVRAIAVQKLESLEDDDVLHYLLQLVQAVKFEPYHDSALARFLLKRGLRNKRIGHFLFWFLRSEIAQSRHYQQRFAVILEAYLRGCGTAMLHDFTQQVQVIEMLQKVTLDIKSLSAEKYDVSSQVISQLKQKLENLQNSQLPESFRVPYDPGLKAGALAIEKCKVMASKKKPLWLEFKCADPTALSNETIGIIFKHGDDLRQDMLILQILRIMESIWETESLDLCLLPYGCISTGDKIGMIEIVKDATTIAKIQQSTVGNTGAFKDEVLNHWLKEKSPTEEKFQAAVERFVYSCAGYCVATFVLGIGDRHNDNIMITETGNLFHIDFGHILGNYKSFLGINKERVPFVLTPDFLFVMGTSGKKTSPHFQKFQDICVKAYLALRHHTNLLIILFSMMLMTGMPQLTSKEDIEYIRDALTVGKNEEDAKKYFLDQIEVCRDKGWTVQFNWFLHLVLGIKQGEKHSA

Structure (SMILES)	Ratio IC50 [1]	Ratio IC50 [2]	Ratio IC50 [3]	IC50 [4]	CLH [5]	CLH [6]	CLH [7]	half-life [9]	Vd [11]	fraction unbound [12]	solubility kinetic at 1 h [13]	chromatographic logD [19]	also measured
COc1ncc(-c2cc3c(c(NC(=O)c4csc(C)n4)c2)COC3)cc1NS(C)(=O)=O	50	63	25	7.94 nM	–	–	–	–	–	–	–	–	–
COc1ncc(-c2cc3c(c(-c4ccccn4)c2)COC3)cc1NS(C)(=O)=O	10	20	6	63.1 nM	–	–	–	–	–	–	–	–	–
COc1ncc(-c2cc3c(c(-c4nnc(C)o4)c2)COC3)cc1NS(C)(=O)=O	5	13	5	20 nM	< 0.5 mL/min/g	1 mL/min/g	< 0.5 mL/min/g	0.9 h	0.5 L/kg	0.1	195 µg/mL (≈ 485 µM)	–	AUC ([8]; 7 h): 1370 ng·h/mL; F [10]: 56%; Ratio IC50 [14]: > 10; IC50 [15]: 200 nM
COc1ncc(-c2ccc3cn[nH]c3c2)cc1NS(C)(=O)=O	–	–	–	–	–	–	–	–	–	–	31 µg/mL (≈ 97.4 µM)	2.6	IC50 [16]: 7940 nM; IC50 [17]: 7940 nM; IC50 [18]: 2510 nM
COc1ncc(-c2cc3c(c(NC(C)=O)c2)COC3)cc1NS(C)(=O)=O	4	13	13	398 nM	–	–	–	–	–	–	–	–	–
COc1ncc(-c2cc3c(c(NC(=O)c4cccc(C)n4)c2)COC3)cc1NS(C)(=O)=O	50	126	25	5.01 nM	1.2 mL/min/g	1.4 mL/min/g	< 0.5 mL/min/g	3.4 h	1.6 L/kg	0.07	50 µg/mL (≈ 110 µM)	–	F [10]: 1.5%; Ratio IC50 [14]: > 10; AUCt [20]: 42 ng·h/mL; IC50 [15]: 200 nM
COc1ncc(-c2cc(-c3ncc(CN4C[C@@H](C)O[C@@H](C)C4)o3)c3cn[nH]c3c2)cc1NS(C)(=O)=O	–	–	–	–	1.9 mL/min/g	5.9 mL/min/g	3.2 mL/min/g	2.6 h	3.5 L/kg	0.1	182 µg/mL (≈ 355 µM)	3.3	AUC(0-inf) ([8]; Sprague-Dawley): < 24 ng·h/mL; clearance [21]: 50 mL/min/kg; bioavailability ([10]; Sprague-Dawley): < 2%; Cmax [22]: < 2 ng/mL
COc1ncc(-c2cc(NC(=O)c3csc(C)n3)c3cn[nH]c3c2)cc1NS(C)(=O)=O	63	63	16	–	–	–	–	–	–	–	–	–	–
COc1ncc(-c2ccc3c(c2)COC3)cc1NS(C)(=O)=O	5	2.5	4	794 nM	–	–	–	–	–	–	92 µg/mL (≈ 287 µM)	3.5	IC50 [16]: 3980 nM; IC50 [17]: 2000 nM; IC50 [18]: 3160 nM
